The source made the active and inactive calls.
Legend:
[1] = tested on: Mus musculus; experiment: Anticonvulsant activity in albino CF1 mouse assessed as protection against subcutaneous metrazol-induced seizures at 30 to 300 mg/kg, ip after 0.5 to 4 hrs; type: functional, organism-based
Summary of the method: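 CF No. 1 male mice dosed ip at 30, 100 or 300 mg/kg (saline or 0.5% methylcellulose), then given pentetrazole 85 mg/kg sc as 0.5% solution in posterior midline. Watched 30 min. Protection means no threshold seizure (single clonic spasm episode of at least 5 s). Expressed as protected/tested.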

[2] = tested on: Mus musculus; experiment: Neurotoxicity in albino CF1 mouse assessed as minimal motor impairment at 300 mg/kg, ip after 4 hrs by rotorod test; type: toxicity, organism-based; set-up: dose 300 mg/kg, route intraperitoneal; details: in vivo
Summary of the method: (§1)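 Rotarod in male CF No. 1 mice after ip dosing (30, 100, 300 mg/kg; saline or 0.5% methylcellulose) at 15–240 min. Knurled plastic rod, 1-inch diameter, 6 rpm. Toxicity means failing to stay on for 1 min on three successive attempts. Recorded as toxic/tested.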

[3] = tested on: Mus musculus; experiment: Neurotoxicity in albino CF1 mouse assessed as minimal motor impairment at 300 mg/kg, ip after 0.5 hr by rotorod test; type: toxicity, organism-based; set-up: dose 300 mg/kg, route intraperitoneal; details: in vivo; summary of the method: as §1
[4] = tested on: Mus musculus; experiment: Neurotoxicity in albino CF1 mouse assessed as minimal motor impairment at 100 mg/kg, ip after 4 hrs by rotorod test; type: toxicity, organism-based; set-up: dose 100 mg/kg, route intraperitoneal; details: in vivo; summary of the method: as §1
[5] = tested on: Mus musculus; experiment: Neurotoxicity in albino CF1 mouse assessed as minimal motor impairment at 100 mg/kg, ip after 0.5 hr by rotorod test; type: toxicity, organism-based; set-up: dose 100 mg/kg, route intraperitoneal; details: in vivo; summary of the method: as §1
[6] = tested on: Mus musculus; experiment: Anticonvulsant activity in albino CF1 mouse assessed as protection against maximal electroshock-induced seizures at 300 mg/kg, ip after 4 hrs; type: functional, organism-based; set-up: dose 300 mg/kg
Summary of the method: (§2)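 Male albino CF No. 1 mice (18–25 g) dosed ip at 30, 100 and 300 mg/kg in saline or 0.5% methylcellulose, tested 15, 30, 60 and 240 min after dosing. Maximal electroshock seizures elicited with 60-cycle alternating current. Scored as animals protected/animals tested, small qualitative groups.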

[7] = tested on: Mus musculus; experiment: Anticonvulsant activity in albino CF1 mouse assessed as protection against maximal electroshock-induced seizures at 300 mg/kg, ip after 0.5 hr; type: functional, organism-based; set-up: dose 300 mg/kg; summary of the method: as §2
[8] = tested on: Mus musculus; experiment: Anticonvulsant activity in albino CF1 mouse assessed as protection against maximal electroshock-induced seizures at 100 mg/kg, ip after 4 hrs; type: functional, organism-based; set-up: dose 100 mg/kg; summary of the method: as §2
[9] = tested on: Mus musculus; experiment: Anticonvulsant activity in albino CF1 mouse assessed as protection against maximal electroshock-induced seizures at 100 mg/kg, ip after 0.5 hr; type: functional, organism-based; set-up: dose 100 mg/kg; summary of the method: as §2
[10] = tested on: Mus musculus; experiment: Neurotoxicity in albino CF1 mouse assessed as minimal motor impairment at 100 mg/kg, ip after 1 hr by rotorod test; type: toxicity, organism-based; set-up: dose 100 mg/kg, route intraperitoneal; details: in vivo; summary of the method: as §1
[11] = tested on: Mus musculus; experiment: Neurotoxicity in albino CF1 mouse assessed as minimal motor impairment at 100 mg/kg, ip after 0.25 hr by rotorod test; type: toxicity, organism-based; set-up: dose 100 mg/kg, route intraperitoneal; details: in vivo; summary of the method: as §1
[12] = tested on: Mus musculus; experiment: Anticonvulsant activity in albino CF1 mouse assessed as protection against maximal electroshock-induced seizures at 100 mg/kg, ip after 1 hr; type: functional, organism-based; set-up: dose 100 mg/kg; summary of the method: as §2
[13] = tested on: Mus musculus; experiment: Anticonvulsant activity in albino CF1 mouse assessed as protection against maximal electroshock-induced seizures at 100 mg/kg, ip after 0.25 hr; type: functional, organism-based; set-up: dose 100 mg/kg; summary of the method: as §2
[14] = tested on: Mus musculus; experiment: Anesthetic activity in […] assessed as latency in response to thermal stimuli administered as 2% solution, sc measured after 15 mins by modified tail immersion test; type: functional, albino CF1
[15] = tested on: Mus musculus; experiment: Anesthetic activity in albino CF1 mouse assessed as latency in response to thermal stimuli administered as 1% solution, sc measured after 15 mins by modified tail immersion test; type: functional
Summary of the method: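 Male Albino Swiss (CD-1) mice, 6-8 per group, tested at 1% and 2% compound concentration. Tail distal 3 cm immersed in water at 50 ± 0.5 °C 15 min after treatment. Tail-withdrawal latency recorded with a 20 s cutoff. Value is % difference in latency vs vehicle-treated mice. Mean ± SEM, Student's t-test.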

[16] = tested on: Mus musculus; experiment: […] activity in ip dosed albino CF1 mouse assessed as inhibition of phenylbenzoquinone-induced writhing administered after 30 mins prior challenge; type: functional
Summary of the method: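 Male Albino Swiss (CD-1) mice, 6-8 per dose. Compound given ip in 0.5% methylcellulose. 30 min later, 0.25 ml of 0.02% phenylbenzoquinone injected. After 5 min, writhes counted over 10 min. % effect = (vehicle mean − drug mean)/vehicle mean × 100. ED50 derived; Student's t-test.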

[17] = tested on: Mus musculus; experiment: Analgesic activity in albino CF1 mouse assessed as inhibition of heat-induced paw licking or jumping behaviour administered after 30 mins prior heat challenge by hot plate method; type: functional

Compound | Activity [1] | Activity [2] | Activity [3] | Activity [4] | Activity [5] | Activity [6] | Activity [7] | Activity [8] | Activity [9] | Activity [10] | Activity [11] | Activity [12] | Activity [13] | Activity [14] | Activity [15] | ED50 [16] | ED50 [17]
O=C1OCCC1N1CCN(c2ccc(F)cc2)CC1 (racemic) | inactive | Toxic | Toxic | Toxic | Toxic | inactive | inactive | inactive | inactive | – | – | – | – | – | – | – | –
O=C1CC(N2CCN(c3ccccc3)CC2)CO1 (racemic) | inactive | Non-toxic | Toxic | Non-toxic | Toxic | inactive | inactive | inactive | inactive | – | – | – | – | – | – | – | –
O=C1OCCC1N1CCC(Cc2ccccc2)CC1 (racemic) | inactive | Toxic | Toxic | Non-toxic | Non-toxic | inactive | Active | inactive | inactive | Non-toxic | Non-toxic | inactive | inactive | – | – | – | –
Cl.O=C1OCCC1NCc1ccccc1 (racemic) | inactive | Non-toxic | Non-toxic | Non-toxic | Non-toxic | inactive | inactive | inactive | inactive | – | – | – | – | 64% | 1% | 2.4 mg/kg | 4.3 mg/kg
COc1ccc(CNC2CCOC2=O)cc1.Cl (racemic) | inactive | Non-toxic | Non-toxic | Non-toxic | Non-toxic | inactive | inactive | inactive | inactive | – | – | – | – | – | – | – | –
O=C1OCCC1NCc1ccccc1C(F)(F)F (racemic) | inactive | Non-toxic | Non-toxic | Non-toxic | Non-toxic | inactive | inactive | inactive | inactive | – | – | – | – | – | – | – | –
COc1cc2c(cc1OC)CN(C1CCOC1=O)CC2 (racemic) | inactive | Non-toxic | Non-toxic | Non-toxic | Non-toxic | inactive | inactive | inactive | inactive | – | – | – | – | – | – | 6.1 mg/kg | 39.8 mg/kg
CC(=O)Oc1ccccc1C(=O)O [ASPIRIN] | – | – | – | – | – | – | – | – | – | – | – | – | – | – | – | 39.2 mg/kg | –
CCN(CC)CC(=O)Nc1c(C)cccc1C [LIDOCAINE] | – | – | – | – | – | – | – | – | – | – | – | – | – | 173% | 132% | – | –
Cc1cccc(C)c1NC(=O)C1CCCCN1C (stereo not given) [MEPIVACAINE] | – | – | – | – | – | – | – | – | – | – | – | – | – | 117% | 95% | – | –
CN1CC[C@]23c4c5ccc(O)c4O[C@H]2[C@@H](O)C=C[C@H]3[C@H]1C5 [MORPHINE] | – | – | – | – | – | – | – | – | – | – | – | – | – | – | – | 2.4 mg/kg | 3.4 mg/kg
